Assay results taken from ChEMBL document CHEMBL5038593, “Rational Design and Synthesis of Novel Dual PROTACs for Simultaneous Degradation of EGFR and PARP” (J Med Chem, 2021).
Active and inactive are the calls of the source. No cut-off for these calls is given here.

What was measured:
NCI-H1299 = assay: cells; type: functional, cell-based; settings: Homo sapiens, NCI-H1299, 72 h
[1] = biological target: T1, Protein cereblon/Epidermal growth factor receptor (Homo sapiens) (UniProt P00533+Q96SW2); assay: Protac activity at CRBN/EGFR in human SW1990 cells assessed as induction of EGFR degradation at 1 to 50 uM incubated for 24 hrs by Western blot analysis; type: cell-based; settings: dose 1-50 µM
Method in brief: (§1)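 SW1990 cells grown in high-glucose DMEM (25 mM glucose) with 10% FBS, 5% CO₂, 37 °C. Seeded and left 24 h, then exposed to DMSO or compound. Cells washed in PBS, lysed in RIPA, and cleared at 13 000 rpm for 15 min. Protein measured by BCA. 20−40 μg run on 10% SDS-PAGE, moved to PVDF, blocked 1 h in 5% milk or BSA, primary antibodies 1:1000 overnight at 4 °C, ECL detection.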

[2] = biological target: T2, Protein cereblon/Poly [ADP-ribose] polymerase 1 (Homo sapiens) (UniProt P09874+Q96SW2); assay: Protac activity at CRBN/PARP-1 in human SW1990 cells assessed as induction of PARP-1 degradation at 1 to 50 uM incubated for 24 hrs by Western blot analysis; type: cell-based; settings: dose 1-50 µM
Method in brief: as §1

[3] = biological target: T1, Protein cereblon/Epidermal growth factor receptor (Homo sapiens); assay: Protac activity at CRBN/EGFR in human SW1990 cells assessed as induction of EGFR degradation at 5 uM measured after 6 to 48 hrs by Western blot analysis; type: cell-based; settings: time 6-48 hrs, TDE = time-dependent effect
Method in brief: as §1

[4] = biological target: T2, Protein cereblon/Poly [ADP-ribose] polymerase 1 (Homo sapiens); assay: Protac activity at CRBN/PARP-1 in human SW1990 cells assessed as induction of PARP-1 degradation at 5 uM measured after 6 to 48 hrs by Western blot analysis; type: cell-based; settings: time 6-48 hrs, TDE = time-dependent effect
Method in brief: as §1

[5] = biological target: T1, Protein cereblon/Epidermal growth factor receptor (Homo sapiens); assay: Protac activity at CRBN/EGFR in human SW1990 cells assessed as decrease in EGFR expression level at 1 to 50 uM pretreated with proteasome inhibitor MG132 for 4 hr followed by incubation with compound for 24 hrs by Western blot analysis; type: cell-based; settings: dose 1-50 µM
Method in brief: as §1

[6] = biological target: T2, Protein cereblon/Poly [ADP-ribose] polymerase 1 (Homo sapiens); assay: Protac activity at CRBN/PARP-1 in human SW1990 cells assessed as decrease of PARP-1 expression level at 1 to 50 uM pretreated with proteasome inhibitor MG132 for 4 hr followed by incubation with compound for 24 hrs by Western blot analysis; type: cell-based; settings: dose 1-50 µM
Method in brief: as §1

[7] = biological target: Epidermal growth factor receptor (Homo sapiens, UniProt P00533); assay: biochemical; type: cell-based
[8] = biological target: Poly [ADP-ribose] polymerase 1 (Homo sapiens, UniProt P09874); assay: Binding affinity to human GST-tagged PARP-1 ART domain (788 to 1014 residues) expressed in Escherichia coli BL21 (DE3) assessed as dissociation constant incubated for 30 mins by microscale thermophoresis analysis
[9] = biological target: T3, von Hippel-Lindau disease tumor suppressor/Epidermal growth factor receptor (Homo sapiens) (UniProt P00533+P40337); assay: Protac activity at VHL/EGFR in human NCI-H1299 cells assessed as induction of EGFR degradation by measuring reduction in p-EGFR level at 15 uM incubated for 36 hrs by Western blot analysis; type: cell-based
Method in brief: (§2)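 NCI-H1299 cells grown in high-glucose DMEM with 10% FBS at 37 °C, 5% CO₂. Compound given after 24 h seeding. Lysis in RIPA, BCA protein assay, 20−40 μg on 10% SDS-PAGE, PVDF transfer, primary antibodies 1:1000 overnight at 4 °C, ECL. EGFR, p-EGFR and PARP probed.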

[10] = biological target: T4, von Hippel-Lindau disease tumor suppressor/Poly [ADP-ribose] polymerase 1 (Homo sapiens) (UniProt P09874+P40337); assay: Protac activity at VHL/PARP-1 in human A-431 cells assessed as induction of PARP-1 degradation at 0.8 to 20 uM incubated for 36 hrs by Western blot analysis; type: cell-based; settings: dose 0.8-20 µM
[11] = biological target: T3, von Hippel-Lindau disease tumor suppressor/Epidermal growth factor receptor (Homo sapiens); assay: Protac activity at VHL/EGFR in human A-431 cells assessed as induction of EGFR degradation at 0.8 to 20 uM incubated for 36 hrs by Western blot analysis; type: cell-based; settings: dose 0.8-20 µM
[12] = biological target: T3, von Hippel-Lindau disease tumor suppressor/Epidermal growth factor receptor (Homo sapiens); assay: Protac activity at VHL/EGFR in human NCI-H1299 cells assessed as induction of EGFR degradation at 4 uM incubated for 6 hrs by Western blot analysis; type: cell-based
Method in brief: as §2

[13] = biological target: T4, von Hippel-Lindau disease tumor suppressor/Poly [ADP-ribose] polymerase 1 (Homo sapiens); assay: Protac activity at VHL/PARP-1 in human NCI-H1299 cells assessed as induction of PARP degradation at 4 uM incubated for 6 hrs by Western blot analysis; type: cell-based
Method in brief: as §2

[14] = biological target: T3, von Hippel-Lindau disease tumor suppressor/Epidermal growth factor receptor (Homo sapiens); assay: Protac activity at VHL/EGFR in human NCI-H1299 cells assessed as decrease in EGFR degradation at up to 15 uM pretreated with proteasome inhibitor MG132 for 4 hr followed by incubation with compound for 6 hrs by Western blot analysis; type: cell-based; settings: dose microM <=15, time 6.0 hrs
Method in brief: as §2

[15] = biological target: T4, von Hippel-Lindau disease tumor suppressor/Poly [ADP-ribose] polymerase 1 (Homo sapiens); assay: Protac activity at VHL/PARP-1 in human NCI-H1299 cells assessed as decrease of PARP-1 degradation at up to 15 uM pretreated with proteasome inhibitor MG132 for 4 hr followed by incubation with compound for 6 hrs by Western blot analysis; type: cell-based; settings: dose microM <=15, time 6.0 hrs
Method in brief: as §2

[16] = biological target: T4, von Hippel-Lindau disease tumor suppressor/Poly [ADP-ribose] polymerase 1 (Homo sapiens); assay: Protac activity at VHL/PARP-1 in human NCI-H1299 cells assessed as induction of PARP degradation at 0.47 uM incubated for 36 hrs by Western blot analysis relative to control

T1 sequence (P00533 25-1210 limits assumed): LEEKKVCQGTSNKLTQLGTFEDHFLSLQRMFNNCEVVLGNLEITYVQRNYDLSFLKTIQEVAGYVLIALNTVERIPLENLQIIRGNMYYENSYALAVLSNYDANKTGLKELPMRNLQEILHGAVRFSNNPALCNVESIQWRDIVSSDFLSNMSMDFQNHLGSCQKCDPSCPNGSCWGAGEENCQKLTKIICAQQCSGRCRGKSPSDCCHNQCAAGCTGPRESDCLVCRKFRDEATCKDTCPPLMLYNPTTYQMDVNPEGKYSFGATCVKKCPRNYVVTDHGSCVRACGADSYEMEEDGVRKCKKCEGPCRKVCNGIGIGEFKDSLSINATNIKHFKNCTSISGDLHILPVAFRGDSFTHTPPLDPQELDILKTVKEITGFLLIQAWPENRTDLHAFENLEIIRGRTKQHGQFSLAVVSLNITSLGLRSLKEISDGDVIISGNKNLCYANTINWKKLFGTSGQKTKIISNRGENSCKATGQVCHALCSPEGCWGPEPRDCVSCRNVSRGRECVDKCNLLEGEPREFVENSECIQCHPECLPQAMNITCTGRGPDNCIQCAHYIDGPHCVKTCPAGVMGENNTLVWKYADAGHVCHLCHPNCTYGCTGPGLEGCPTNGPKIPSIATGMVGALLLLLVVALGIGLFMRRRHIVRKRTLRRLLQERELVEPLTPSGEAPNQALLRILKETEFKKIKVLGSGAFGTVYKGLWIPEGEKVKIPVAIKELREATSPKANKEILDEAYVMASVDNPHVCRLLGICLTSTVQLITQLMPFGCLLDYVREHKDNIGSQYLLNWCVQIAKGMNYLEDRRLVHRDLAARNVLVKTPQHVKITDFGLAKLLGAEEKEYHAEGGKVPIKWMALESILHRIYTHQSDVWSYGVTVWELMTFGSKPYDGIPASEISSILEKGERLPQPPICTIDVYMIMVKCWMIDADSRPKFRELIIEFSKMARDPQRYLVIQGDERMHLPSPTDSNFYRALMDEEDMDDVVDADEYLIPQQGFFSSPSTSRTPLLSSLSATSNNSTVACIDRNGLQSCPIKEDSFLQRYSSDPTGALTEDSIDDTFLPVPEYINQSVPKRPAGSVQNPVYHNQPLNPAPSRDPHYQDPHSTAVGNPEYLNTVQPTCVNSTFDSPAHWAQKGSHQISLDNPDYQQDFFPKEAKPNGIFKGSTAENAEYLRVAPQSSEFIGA
T1 sequence (Q96SW2 whole entry partner): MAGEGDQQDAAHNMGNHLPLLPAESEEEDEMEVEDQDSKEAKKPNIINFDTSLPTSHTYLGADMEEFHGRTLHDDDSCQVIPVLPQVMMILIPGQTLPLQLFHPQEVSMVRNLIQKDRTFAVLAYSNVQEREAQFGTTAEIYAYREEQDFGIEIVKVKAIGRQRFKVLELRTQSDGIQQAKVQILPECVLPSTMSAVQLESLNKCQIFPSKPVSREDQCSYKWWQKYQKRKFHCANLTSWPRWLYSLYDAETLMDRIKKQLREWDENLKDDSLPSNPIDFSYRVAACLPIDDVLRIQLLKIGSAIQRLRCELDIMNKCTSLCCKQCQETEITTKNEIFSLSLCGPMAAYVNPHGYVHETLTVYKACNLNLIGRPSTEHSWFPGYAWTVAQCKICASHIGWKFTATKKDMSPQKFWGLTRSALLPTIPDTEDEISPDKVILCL
T3 sequence (P00533 25-1210 limits assumed): as the sequence (P00533 25-1210 limits assumed) above
T3 sequence (P40337 whole entry partner): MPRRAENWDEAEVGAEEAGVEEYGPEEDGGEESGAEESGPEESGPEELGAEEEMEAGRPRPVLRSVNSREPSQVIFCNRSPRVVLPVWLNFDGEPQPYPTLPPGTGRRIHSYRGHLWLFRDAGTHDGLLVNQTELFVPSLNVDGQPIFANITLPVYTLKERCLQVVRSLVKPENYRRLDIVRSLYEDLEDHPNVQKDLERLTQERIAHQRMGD
T4 sequence (P09874 whole entry, looked up): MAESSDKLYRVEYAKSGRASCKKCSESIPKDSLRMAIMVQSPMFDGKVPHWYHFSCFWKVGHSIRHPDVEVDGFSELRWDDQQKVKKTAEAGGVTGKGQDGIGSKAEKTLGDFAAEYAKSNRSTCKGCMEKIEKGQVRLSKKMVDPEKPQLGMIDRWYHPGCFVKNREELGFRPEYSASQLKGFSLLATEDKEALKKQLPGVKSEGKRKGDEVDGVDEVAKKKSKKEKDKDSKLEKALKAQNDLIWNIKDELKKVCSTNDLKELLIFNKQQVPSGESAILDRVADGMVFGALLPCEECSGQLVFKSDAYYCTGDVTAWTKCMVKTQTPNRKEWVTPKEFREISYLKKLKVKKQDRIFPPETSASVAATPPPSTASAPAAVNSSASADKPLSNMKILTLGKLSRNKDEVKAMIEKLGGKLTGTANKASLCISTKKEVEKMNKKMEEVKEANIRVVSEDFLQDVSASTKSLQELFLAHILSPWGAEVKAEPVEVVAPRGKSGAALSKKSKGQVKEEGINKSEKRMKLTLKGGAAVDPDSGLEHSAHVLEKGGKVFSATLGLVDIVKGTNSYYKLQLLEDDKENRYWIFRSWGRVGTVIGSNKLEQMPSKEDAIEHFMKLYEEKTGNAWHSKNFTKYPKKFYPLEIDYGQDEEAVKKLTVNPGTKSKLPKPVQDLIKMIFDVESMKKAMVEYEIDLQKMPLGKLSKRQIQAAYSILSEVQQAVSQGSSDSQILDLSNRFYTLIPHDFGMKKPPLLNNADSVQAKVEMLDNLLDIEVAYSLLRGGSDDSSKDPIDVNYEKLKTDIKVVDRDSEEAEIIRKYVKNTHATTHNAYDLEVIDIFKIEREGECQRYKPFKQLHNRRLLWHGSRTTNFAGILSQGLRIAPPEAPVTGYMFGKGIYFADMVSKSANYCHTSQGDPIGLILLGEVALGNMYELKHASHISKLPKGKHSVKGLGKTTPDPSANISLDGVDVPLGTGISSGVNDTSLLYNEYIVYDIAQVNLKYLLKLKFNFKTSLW
T4 sequence (P40337 whole entry, looked up): as the sequence (P40337 whole entry partner) above
Chain of Poly [ADP-ribose] polymerase 1 (P09874 whole entry, the tested form may be a part): as the sequence (P09874 whole entry, looked up) above

Q: `O=C(c1cc(Cc2n[nH]c(=O)c3ccccc23)ccc1F)N1CCN(C(=O)C2CC2)CC1` [OLAPARIB] was tested. Which IC50 (NCI-H1299) did it give?
A: 35.9 µM

Q: `COc1cc2ncnc(Nc3ccc(F)c(Cl)c3)c2cc1OCC(=O)NC(Cc1ccc(OCc2cn(CCOCCNc3cccc4c3C(=O)N(C3CCC(=O)NC3=O)C4=O)nn2)cc1)C(=O)N1CCN(C(=O)c2cc(Cc3n[nH]c(=O)c4ccccc34)ccc2F)CC1` (centres undefined) was tested. Which Activity [1] did it give?
A: Active

Q: What about the Activity [2] of the same compound?
A: Active

Q: And the Activity [3]?
A: Tde

Q: What about the Activity [4] of the same compound?
A: Tde

Q: And the Activity [5]?
A: Active

Q: What about the Activity [6] of the same compound?
A: Active

Q: What about the Kd [7] of the same compound?
A: 2.74 µM

Q: And the Kd [8]?
A: 7.89 µM

Q: Which Activity [1] does the source give for `COc1cc2ncnc(Nc3ccc(F)c(Cl)c3)c2cc1OCCCCCC(=O)NC(COCc1cn(CCOCCOCCNc2cccc3c2C(=O)N(C2CCC(=O)NC2=O)C3=O)nn1)C(=O)NCCCCCC(=O)N1CCN(C(=O)c2cc(Cc3n[nH]c(=O)c4ccccc34)ccc2F)CC1` (centres undefined) here?
A: Active

Q: What about the Activity [2] of the same compound?
A: Active

Q: Which results are given for `COc1cc2ncnc(Nc3ccc(F)c(Cl)c3)c2cc1OCCCCCC(=O)NC(COCc1cn(CCCC(=O)N[C@H](C(=O)N2C[C@H](O)C[C@H]2C(=O)NCc2ccc(-c3scnc3C)cc2)C(C)(C)C)nn1)C(=O)NCCCCCC(=O)N1CCN(C(=O)c2cc(Cc3n[nH]c(=O)c4ccccc34)ccc2F)CC1` (some centres undefined)?
A: Activity [9]: Active; Activity [10]: Active; Activity [11]: Active; Activity [12]: Active; Activity [13]: Active; Activity [14]: Active; Activity [15]: Active; IC50 (NCI-H1299): 19.9 µM; Kd [7]: 5.47 µM; Kd [8]: 12.8 µM; Activity [16]: 50%

Q: How did the Activity [1] turn out when `COc1cc2ncnc(Nc3ccc(F)c(Cl)c3)c2cc1OCCCC(=O)NC(COCc1cn(CCOCCNc2cccc3c2C(=O)N(C2CCC(=O)NC2=O)C3=O)nn1)C(=O)NCCCC(=O)N1CCN(C(=O)c2cc(Cc3n[nH]c(=O)c4ccccc34)ccc2F)CC1` (centres undefined) was run?
A: Active

Q: And the Activity [2]?
A: Active

Q: Which Activity [1] does the source give for `COc1cc2ncnc(Nc3ccc(F)c(Cl)c3)c2cc1OCCCC(=O)NCc1cn(CCOCCNc2cccc3c2C(=O)N(C2CCC(=O)NC2=O)C3=O)nn1` (centres undefined) here?
A: Active

Q: `O=C1CCC(N2C(=O)c3cccc(NCCOCCn4cc(CCC(=O)N5CCN(C(=O)c6cc(Cc7n[nH]c(=O)c8ccccc78)ccc6F)CC5)nn4)c3C2=O)C(=O)N1` (centres undefined) was tested. Which Activity [1] did it give?
A: Active

Q: What about the Activity [2] of the same compound?
A: Active

Q: With `COc1cc2ncnc(Nc3ccc(F)c(Cl)c3)c2cc1OCCCC(=O)NC(COCc1cn(CCOCCNc2cccc3c2C(=O)N(C2CCC(=O)NC2=O)C3=O)nn1)C(=O)N1CCN(C(=O)c2cc(Cc3n[nH]c(=O)c4ccccc34)ccc2F)CC1` (centres undefined) as the compound, how does the Activity [1] read?
A: Active

Q: What about the Activity [2] of the same compound?
A: Active
